In paper PMC6055826 (Chemistry (Weinheim an Der Bergstrasse, Germany), 2018):

What was measured:
[1] = Hydrolytic stability; format: physicochemical; details: for Recovery [%] (pH): 24 hours with stirring
Summary of the method: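 Test compound stirred for 24 hours in buffer at each of three pH values: pH 1 in HCl buffer, pH 7 in phosphate-buffered saline, and pH 10 in sodium borate buffer. Stability expressed as recovery of test compound.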

[2] = Metabolic stability assay, pooled human liver microsomes; format: in vitro ADME; details: predicted maximum oral bioavailability
Summary of the method: (§1)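 Metabolic stability measured in vitro in pooled liver microsomes (human, rat or mouse) or freshly harvested rat hepatocytes.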

[3] = Metabolic stability assay, pooled rat liver microsomes; format: in vitro ADME; details: predicted maximum oral bioavailability
Summary of the method: as §1

[4] = Metabolic stability assay, pooled mouse liver microsomes; format: in vitro ADME; details: predicted maximum oral bioavailability
Summary of the method: as §1

[5] = system: freshly harvested rat hepatocytes (rHep); assay: Metabolic stability assay, freshly harvested rat hepatocytes; format: in vitro ADME; details: predicted maximum oral bioavailability
Summary of the method: as §1

[6] = Bidirectional Caco2 permeability assay, 24-well format; format: in vitro ADME; details: human, Caco-2
Summary of the method: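 Caco-2 monolayers run bidirectionally in a 24-well format, measuring apparent permeability both apical-to-basolateral (A-B) and basolateral-to-apical (B-A). Efflux ratio calculated as Papp B-A divided by Papp A-B.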

[7] = logD by reversed-phase HPLC; format: physicochemical; details: pH 7.5
[8] = pH 7 (phosphate-buffered saline)

O=S(=Nc1cccc(F)c1)(c1ccccc1)N1CCCCC1 (centres unmarked) [2 bc]
Recovery [%] (pH) ([1]; pH 1 (HCl buffer)): 100 (1) 100 (7) 100 (10) %
Recovery [%] (pH) [1, 8]: 100 (1) 100 (7) 100 (10) %
Recovery [%] (pH) ([1]; pH 10 (sodium borate buffer)): 100 (1) 100 (7) 100 (10) %
F max (h/r/m)-LMs [%] ([2]; listed as C00021): 8.3%
F max (h/r/m)-LMs [%] [3]: 0.5%
F max (h/r/m)-LMs [%] [4]: 16%
F max rHep [%] [5]: 2.1%
Papp A→B [6]: 25.2 ×10⁻⁶ cm/s
efflux ratio [6]: 0.45
chromatographic logD [7]: 4.3

CN=S(=O)(c1ccccc1)N1CCCCC1 (centres unmarked) [2 cm]
Recovery [%] (pH) ([1]; pH 1 (HCl buffer)): 100 (1) 100 (7) 100 (10) %
Recovery [%] (pH) [1, 8]: 100 (1) 100 (7) 100 (10) %
Recovery [%] (pH) ([1]; pH 10 (sodium borate buffer)): 100 (1) 100 (7) 100 (10) %
F max (h/r/m)-LMs [%] [2]: 84%
F max (h/r/m)-LMs [%] [3]: 18%
F max (h/r/m)-LMs [%] [4]: 47%
F max rHep [%] [5]: 19%
Papp A→B [6]: 40.4 ×10⁻⁶ cm/s
efflux ratio [6]: 0.57
chromatographic logD [7]: 2.4

O=S(=NC(F)(F)F)(c1ccccc1)N1CCCCC1 (centres unmarked) [2 cs, 1‐[S‐Phenyl‐N‐(trifluoromethyl)sulfonimidoyl]piperidine]
hydrolytic stability (in words) ([1]; after 24 hours with stirring at pH 1, 7 and 10): signs of hydrolysis at pH 1 and 10
Recovery [%] (pH) ([1]; pH 1 (HCl buffer)): 56%
Recovery [%] (pH) [1, 8]: 100%
Recovery [%] (pH) ([1]; pH 10 (sodium borate buffer)): 91%
F max (h/r/m)-LMs [%] [2]: 19%
F max (h/r/m)-LMs [%] [3]: 10%
F max (h/r/m)-LMs [%] [4]: 9.3%
F max rHep [%] [5]: 6.8%
Papp A→B [6]: 19.2 ×10⁻⁶ cm/s
efflux ratio [6]: 0.7
chromatographic logD [7]: 3.7

CS(=O)(=O)N=S(=O)(c1ccccc1)N1CCCCC1 (centres unmarked) [2 ea, N‐[Oxo(phenyl)(piperidin‐1‐yl)‐λ^6‐sulfanylidene]methanesulfonamide]
Recovery [%] (pH) ([1]; pH 1 (HCl buffer)): 100 (1) 100 (7) 100 (10) %
Recovery [%] (pH) [1, 8]: 100 (1) 100 (7) 100 (10) %
Recovery [%] (pH) ([1]; pH 10 (sodium borate buffer)): 100 (1) 100 (7) 100 (10) %
F max (h/r/m)-LMs [%] ([2]; listed as C00015): 100%
F max (h/r/m)-LMs [%] [3]: 33%
F max (h/r/m)-LMs [%] [4]: 83%
F max rHep [%] [5]: 20%
Papp A→B [6]: 36.3 ×10⁻⁶ cm/s
efflux ratio [6]: 0.67
chromatographic logD [7]: 2
